The structures appear in SMILES notation. Values after ≈ are worked out from the molar mass of the structure shown. Active and inactive are the calls of the source. The calls are words filed in the database; no cut-off is given here.

In one assay the test system is HL-60. In words: Induction of cell differentiation of human HL60 cells at 4 ug/mL after 4 days by non-specific esterase determination. The settings on record: for % differentiation: HL-60, 96 h. It is filed as functional, cell-based. In short, it runs like this: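 HL-60 cells kept in RPMI 1640 with 10% fetal calf serum and penicillin/streptomycin at 37 °C, 5% CO2. Cells at 1.2 × 10^5 cells/mL, preincubated 18 h, then added to compounds in DMSO (final 0.1% v/v). After 4 days, α-naphthyl acetate esterase was stained cytochemically, ≥200 cells counted microscopically in duplicate, and the % differentiated cells recorded.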

For the next assay, the system named is Col2. In words: Antiproliferative activity against human Col2 cells after 3 days by sulforhodamine B assay. Particulars: for IC50: Col2, 72 h. It is filed as functional, cell-based. A digest of the protocol: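 Col2 human colon cancer cells grown in MEME with 10% NEAA, antibiotic-antimycotic and 10% FBS at 37 °C, 5% CO2. Exponentially growing cells were added to wells containing compounds in DMSO and grown 3 days. Cells were then TCA-fixed and stained with 0.4% SRB in 1% acetic acid, and the dye was solubilized in 0.1 M Tris. Absorbance read at 515 nm; % growth calculated against day-0 and DMSO-control absorbances.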
A general note: The SRB assay estimates cell density from bound dye.

Assay [1] in a line: Inhibition of 7,12-dimethylbenz[a]anthracene-induced preneoplastic lesions in a BALB/c mouse mammary gland culture at 10 ug/mL treated for 10 days before DMBA-challenge measured after 14 days. It is filed as functional, tissue-based. In short, it runs like this: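 BALB/c female mice were primed 9 days with estradiol (1 µg) and progesterone (1 mg). Second thoracic mammary glands were cultured 10 days at 37 °C in 95% O2/5% CO2 in Waymouth's 752/1 MB medium with insulin, prolactin, aldosterone and hydrocortisone. DMBA 2 µg/mL was given at 72–96 h and compounds on days 1–10. Glands then regressed 14 days with insulin only and were scored for lesion incidence. % inhibition is relative to the DMBA control.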

In the case of `C=C1C(=O)O[C@@H]2C[C@H](C)[C@@]3(O)C[C@H](O)[C@@](C)(C[C@@H](OC(=O)C(C)C)[C@@H]12)O3`, the outcome in the assay on HL-60 and with Col2 was inactive.
`C=C1C(=O)O[C@@H]2C[C@H](C)[C@@]3(O)CC[C@@](C)(C[C@@H](OC(=O)C(C)C)[C@@H]12)O3`: the result with HL-60 and in the assay with Col2 was inactive.
As for `C=C1C(=O)O[C@H]2[C@H]1[C@H](OC(=O)C(C)C)C[C@@]1(C)[C@H](O)C[C@H](OC(C)=O)C(=C)[C@H]21`, the % inhibition – broadly, the share of the control response that was lost under treatment – in assay [1] is 63%. In the assay on HL-60, this molecule gave a % differentiation of 33.9%. In addition, the midpoint of inhibition with Col2, the IC50, lay at 5.9 mg/L (≈ 15 µM).
The matching figures for `C=C1C(=O)O[C@@H]2/C=C(/C)C(=O)/C=C/[C@](C)(O)C[C@@H](OC(=O)C(C)C)[C@@H]12` [TAGITININ C]: 44.4%, 20% and 0.7 mg/L (≈ 2.01 µM).
The matching figures for `C=C1C(=O)O[C@H]2[C@H]1[C@H](OC(=O)C(C)C)C[C@@]1(C)[C@H](O)C[C@H](OC(C)=O)[C@@](C)(O)[C@H]21` [TITHOFOLINOLIDE]: 40.2%, 37.4% and above 20 mg/L.
For the molecule `C=C(C(=O)OC)[C@@H]1CC[C@@]2(C)CC[C@@H](OC(C)=O)[C@@](C)(O)[C@@H]2C1`, the outcome in the assay on HL-60 and in the assay on Col2 was inactive.
In turn, `C=C1C(=O)O[C@H]2[C@H]1[C@H](OC(=O)C(C)C)C[C@@](C)(O)[C@@H]1CC(=O)[C@@](C)(O)[C@H]21` returned a % inhibition in assay [1] of 48.7%. For the same molecule, in the assay on HL-60, the % differentiation was determined as 32.4%. For the same molecule, the IC50 – broadly, the concentration at which inhibition is half-maximal – in the assay on Col2 was 18.9 mg/L (≈ 51.6 µM).
In the assay with HL-60, `C=C1C(=O)O[C@@H]2C[C@H](C)[C@]3(O)O[C@@](C)(C[C@H]3O)C[C@@H](OC(=O)C(C)C)[C@@H]12` gave a % differentiation below 10%. The molecule also returned an IC50 in the assay with Col2 above 20 mg/L.
`C=C1C(=O)O[C@@H]2/C=C(/C)C(=O)[C@@H]3O[C@H]3[C@](C)(O)C[C@@H](OC(=O)C(C)C)[C@@H]12` displayed a % inhibition in assay [1] of 44.4%. The same molecule returned a % differentiation with HL-60 below 10%. In the assay on Col2, this molecule had an IC50 of 1.7 mg/L (≈ 4.67 µM).
For `COC(=O)/C=C/[C@@H]1CC[C@@]2(C)CC[C@@H](OC(C)=O)[C@@](C)(O)[C@@H]2C1`, in the assay on HL-60, the % differentiation was below 10%. The molecule also came in with an IC50 in the assay on Col2 above 20 mg/L.

The values above are taken from ChEMBL document CHEMBL1148122, “Sesquiterpenoids from Tithonia diversifolia with potential cancer chemopreventive activity” (J Nat Prod, 2002).
